Source: PubChem BioAssay
Calls of active or inactive are those of the source.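 The calls were made as follows, unless noted: active = NADPH fluorescence slope more negative than the mean of all samples by about 3 SD, 99.7% confidence; inactive = the rest.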

How the values were obtained:
[1] = inhibitors of TNFa-induced NFkB p65 translocation, primary screen, imaging, HUVEC, MLSMR starter and 10KST1 sets (AID 438;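 active = inhibition above 20% together with a positive visual image hit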;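 also: compound added about 3h40 before a 20 min TNFalpha stimulation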;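 as to inhibition: signal is the nuclear over cytoplasmic p65 intensity ratio per well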); settings: HUVEC TNFa-induced p65 nuclear translocation; cell count: measured here: nuclei count (cytotoxicity indicator), at 2.08 µM; inhibition: at 2 µM, stronger effect = higher value, 0% TNFa-plus-vehicle, 100% no-TNFa wells
[2] = inhibitors of mutant huntingtin aggregation, primary screen, imaging, exon1htt(103Q)mCFP cells, high-content imaging (AID 483;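 active = visual image review flags a hit and inhibition of aggregation exceeds 20%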;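 also: compound exposure lasted 3 days before fixation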;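 as to nuclei count: percent of the per-plate median nuclei count of sample wells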); settings: exon1htt(103Q)mCFP cell line, aggregate imaging, at 2 µM; inhibition of aggregation: stronger effect = higher value; nuclei count: measured here: cell count, toxicity
[3] = inhibitors of E-selectin induction by TNFa, primary screen, imaging, HUVEC, immunofluorescence, MLSMR starter and 10KST1 sets (AID 487;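 active = visually confirmed hit in the image check and inhibition above 20%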;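 as to inhibition: signal is fraction of cell area covered by stained E-selectin grains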;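 as to nuclei count: 100% = median nuclei count of all wells on the same plate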); settings: HUVEC TNFalpha-induced E-selectin immunofluorescence imaging, at 2 µM; inhibition: stronger effect = higher value; nuclei count: measured here: cell number, toxicity
[4] = target: Voltage-gated potassium channel subunit beta-2 (Rattus norvegicus) (UniProt P62483); experiment: KvBeta enzyme negative modulators, primary screen, biochemical, NADPH fluorescence (AID 622;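 active = fluorescence slope higher than the sample average by over 3 SD, cut at about -0.22 in these data, passing the limit was not always enough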;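 also: slope of raw intensity against log time taken from 70 to 1610 s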); settings: recombinant KvBeta, 4-cyanobenzaldehyde reduction, at 10 µM, stronger effect = higher value
[5] = target: Voltage-gated potassium channel subunit beta-2 (Rattus norvegicus) (UniProt P62483); experiment: KvBeta positive modulators, primary screen, biochemical, NADPH fluorescence (AID 623); settings: Recombinant KvBeta, NADPH fluorescence decrease slope, 10 min; at 10 µM; stronger effect = lower value;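 also: fluorescence intensity change per second fitted from 20 to 320 s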
[6] = target: Muscarinic acetylcholine receptor M4 (Homo sapiens) (UniProt P08173); experiment: compounds altering M4/GIRK thallium flux, either direction, primary screen, M4 allosteric agonist project, cell-based, HEK293 M4/GIRK, BTC-AM (AID 625;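 active = fluorescence slope after compound addition differing from the mean of all tested samples at 99.7% confidence, mostly higher but some lower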;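 also: thallium influx through GIRK channels coupled to M4 in HEK293 cells with BTC-AM dye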); settings: at 10 µM, actives lie on both sides
Procedure, shortened: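 Material: HEK293 cells with M4 receptor and GIRK channels; Times: cells overnight at 37 °C, BTC-AM loading 1 h, reads 2 min total; Technique: kinetic BTC-AM fluorescence sampled at 1 Hz, 10 s pre-addition baseline; Read-out basis: slope over 15–24 s of trace normalized to starting intensity; Controls: carbachol positive, DMSO negative.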

[7] = inhibitors of Sendai virus-induced IRF3 signaling, primary screen, TLR/RLR signaling modifier project, cell-based, Sendai virus stimulus, luciferase, 10K MLSCN set (AID 602276;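 active = inhibition at or above 50% at 10 µM; inactive = inhibition below 50%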;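 also: firefly luciferase from ISG56 promoter only with Renilla not read in this screen; 0% = Sendai virus plus DMSO and 100% = medium plus DMSO without virus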); settings: HEK293 RL24 IRF3 luciferase reporter, at 10 µM, stronger effect = higher value
[8] = inhibitors of poly I:C-induced TLR3 signaling, primary screen, cell-based, poly I:C stimulus, luciferase, 10K MLSCN set (AID 602277;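 active = inhibition of the reporter signal at or above 50%; inactive = inhibition below 50%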); settings: HEK293-TLR3 RL24 IRF3 luciferase reporter, at 10 µM, stronger effect = higher value

Sequence of Muscarinic acetylcholine receptor M4 (Homo sapiens) (P08173 whole entry, looked up): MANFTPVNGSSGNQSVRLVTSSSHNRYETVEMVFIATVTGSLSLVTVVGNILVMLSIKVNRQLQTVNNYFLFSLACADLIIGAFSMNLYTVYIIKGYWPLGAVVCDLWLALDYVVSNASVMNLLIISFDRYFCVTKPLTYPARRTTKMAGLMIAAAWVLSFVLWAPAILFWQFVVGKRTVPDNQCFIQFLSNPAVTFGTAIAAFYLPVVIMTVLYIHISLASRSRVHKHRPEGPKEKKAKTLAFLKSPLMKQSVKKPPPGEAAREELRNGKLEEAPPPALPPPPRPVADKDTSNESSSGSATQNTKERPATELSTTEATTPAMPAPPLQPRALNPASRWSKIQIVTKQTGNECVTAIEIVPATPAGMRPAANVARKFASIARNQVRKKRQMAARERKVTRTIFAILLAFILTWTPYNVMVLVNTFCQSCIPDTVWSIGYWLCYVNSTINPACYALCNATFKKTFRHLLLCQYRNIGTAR
Sequence of Voltage-gated potassium channel subunit beta-2 (Rattus norvegicus) (P62483 whole entry, looked up): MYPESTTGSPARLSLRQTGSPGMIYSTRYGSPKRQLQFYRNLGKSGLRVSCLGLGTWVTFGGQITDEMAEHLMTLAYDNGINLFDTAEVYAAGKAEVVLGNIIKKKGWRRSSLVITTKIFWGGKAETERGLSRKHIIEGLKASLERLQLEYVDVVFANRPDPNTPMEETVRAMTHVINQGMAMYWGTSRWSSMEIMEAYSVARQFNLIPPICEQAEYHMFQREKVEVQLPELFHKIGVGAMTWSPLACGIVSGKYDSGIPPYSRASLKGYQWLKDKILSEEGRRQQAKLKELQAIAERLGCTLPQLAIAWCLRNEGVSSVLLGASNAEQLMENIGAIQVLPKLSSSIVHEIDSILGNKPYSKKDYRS

Row | Structure (SMILES) | cell count [1] | inhibition [1] | inhibition of aggregation [2] | nuclei count [2] [%] | inhibition [3] | nuclei count [3] [%] | fluorescence slope [4] | NADPH fluorescence slope [5] | fluorescence slope [6] | inhibition [7] | inhibition [8]
1 | COC(=O)c1sc(S(=O)(=O)Nc2ccc3cn[nH]c3c2)c(C(=O)OC)c1C | 392 | 1% (inactive) | 23.4% (inactive) | 80 | -83.8% (inactive) | 100 | -0.533 (inactive) | 5.3e-06 (inactive) | 0.0043 (inactive) | 13.4% (inactive) | 31.2% (inactive)
2 | CN(C)Cc1c(O)ccc2oc(Cc3ccccc3)cc12 | 676 | -9.1% (inactive) | 14.8% (inactive) | 65.8 | -12.9% (inactive) | 104 | -0.533 (inactive) | -6.9e-06 (inactive) | 0.00447 (inactive) | 22.6% (inactive) | 22.2% (inactive)
3 | O=C(CSc1nnc(Cn2cnc3ccccc32)o1)c1ccccc1 | 672 | 3% (inactive) | -1.5% (inactive) | 92.9 | 82.5% (inactive) | 52 | -0.464 (inactive) | -3.7e-05 (inactive) | 0.00662 (inactive) | 7.52% (inactive) | -3.02% (inactive)
4 | Cc1ccc2nc(CSc3nnc(-c4ccco4)n3-c3ccccc3)cc(=O)n2c1 | 509 | -7.8% (inactive) | -2% (inactive) | 115 | -175% (inactive) | 201 | -0.567 (inactive) | -1.2e-06 (inactive) | 0.00636 (inactive) | -11% (inactive) | -20% (inactive)
5 | CCCn1c(NCc2ccc3c(c2)OCO3)nc2ccccc21 | 650 | -6.8% (inactive) | 2.4% (inactive) | 97.6 | 32% (inactive) | 93.5 | -0.537 (inactive) | -5.7e-05 (inactive) | 0.00348 (inactive) | -9.91% (inactive) | -7.89% (inactive)
6 | COc1cccc(C(=O)CSc2nnc(COc3cccc4cccnc34)o2)c1 | 558 | -6.3% (inactive) | -10.3% (inactive) | 117 | -1.4% (inactive) | 197 | -0.51 (inactive) | 3.4e-05 (inactive) | 0.00397 (inactive) | -8.03% (inactive) | -13.7% (inactive)
7 | CCCn1c(SCC(=O)Nc2cc(C)on2)nc2c1c(=O)n(C)c(=O)n2C | 400 | 6.8% (inactive) | 3.2% (inactive) | 95.2 | -36.6% (inactive) | 152 | -0.551 (inactive) | -2.8e-05 (inactive) | 0.00431 (inactive) | -5.89% (inactive) | 0.557% (inactive)
8 | O=C(Nc1ccc(CN2CCCCC2)cc1)c1ccc2c(c1)OCO2 | 438 | -12.8% (inactive) | 15.1% (inactive) | 102 | -0.6% (inactive) | 73.6 | -0.473 (inactive) | -1.5e-05 (inactive) | 0.00547 (inactive) | -5.51% (inactive) | -5.01% (inactive)
9 | Cc1ccccc1-c1noc(N)c1C#N | 515 | 5.3% (inactive) | -0.5% (inactive) | 95.2 | 4.6% (inactive) | 103 | -0.317 (inactive) | -2.3e-05 (inactive) | 0.00617 (inactive) | 12.5% (inactive) | -2.11% (inactive)
10 | CCn1c(NCc2ccc(N(C)C)cc2)nc2ccccc21 | 627 | 12.5% (inactive) | -2.9% (inactive) | 96.5 | -34.6% (inactive) | 116 | -0.31 (inactive) | -2.4e-05 (inactive) | 0.00632 (inactive) | -9.27% (inactive) | -36.5% (inactive)
